According to paper PMC6720533 (Biomolecules & Therapeutics, 2019):

Columns and labels:
SEM cells = test: WST-1 metabolic activity assay; format: cell-based; details: Homo sapiens, 72 h, read-out: metabolic activity
In short: (§1)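 Test compound came from a 10 mM DMSO stock. Cells were seeded at 5×10^4/well in triplicate with 5 or 10 μM final compound; controls got matched DMSO. After 72 h at 37°C, 5% CO2, WST-1 was added for a further 3 h. Absorbance was read at 450 nm (reference 620 nm), and metabolic activity given as % of DMSO control.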

Jurkat cells = test: WST-1 metabolic activity assay; format: cell-based; details: Homo sapiens, 72 h, read-out: metabolic activity
In short: as §1

recombinant human CK2α1 = recombinant human CK2α1 (Homo sapiens, UniProt P68400); test: CK2 kinase activity assay; format: biochemical; details: 10 μM ATP, 60 min
Chain of recombinant human CK2α1 (P68400 whole entry): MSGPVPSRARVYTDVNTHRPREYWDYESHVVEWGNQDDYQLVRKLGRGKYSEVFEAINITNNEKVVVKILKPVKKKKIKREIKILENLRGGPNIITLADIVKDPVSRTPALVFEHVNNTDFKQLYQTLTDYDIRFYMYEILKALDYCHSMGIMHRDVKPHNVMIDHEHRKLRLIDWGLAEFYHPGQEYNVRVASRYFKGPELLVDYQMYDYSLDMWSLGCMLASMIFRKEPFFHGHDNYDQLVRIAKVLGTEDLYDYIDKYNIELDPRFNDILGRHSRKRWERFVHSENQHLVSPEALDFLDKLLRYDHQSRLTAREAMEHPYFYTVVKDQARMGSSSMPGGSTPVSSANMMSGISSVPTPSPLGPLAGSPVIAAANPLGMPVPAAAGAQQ
In short: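 Recombinant human CK2α1 (50 ng) was incubated with 2.5 μg CK2α1 substrate, 10 μM ATP, and test compound, reference inhibitor or DMSO for 60 min at room temperature. ADP-Glo reagent stopped the reaction and depleted remaining ATP. Detection reagent then converted ADP to ATP for luciferase/luciferin luminescence, which tracks the ADP formed as the measure of kinase activity.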

RS4;11 cells = test: WST-1 metabolic activity assay; format: cell-based; details: Homo sapiens, RS4-11, 72 h, read-out: metabolic activity
In short: as §1

CEM cells = test: WST-1 metabolic activity assay; format: cell-based; details: Homo sapiens, CCRF-CEM, 72 h, read-out: metabolic activity
In short: as §1

CK2 enzyme activity (recombinant human CK2α1; 0.1 μM) | CK2 enzyme activity compared to DMSO (100%) (recombinant human CK2α1; 1 μM) [%] | SMILES | activity at 5 µM (SEM cells) [%] | activity at 10 µM (SEM cells) [%] | viability at 5 µM (Jurkat cells) [%] | viability at 10 µM (Jurkat cells) [%] | activity at 5 µM (RS4;11 cells) [%] | activity at 10 µM (RS4;11 cells) [%] | viability at 5 µM (CEM cells) [%] | viability at 10 µM (CEM cells) [%]
 |  | Cc1ccc2cc(-c3ccccc3)nc(N)c2c1 [FX-43, 7-Methyl-3-phenylisoquinolin-1-amine] | 94.7 | 94.3 | 107 | 104 |  |  |  | 
Reduction of CK2 enzyme activity | 3.4 ± 0.3 | O=C(O)c1ccc2c(c1)nc(Nc1cccc(Cl)c1)c1ccncc12 [CX-4945, reference compound] |  |  |  |  |  |  |  | 
 |  | O=c1c2ccc(F)cc2nc2n1Cc1ccccc1-2 [FX-2, 7-Fluoroisoindolo[1,2-b]quinazolin-10(12H)-one] | 100 | 69.8 | 81.3 | 54.3 | 97.3 | 79.8 | 86.3 | 77.2
 |  | Cc1ccc2c(=O)n3c(nc2c1)-c1ccc(F)cc1C3 [FX-5, 2-Fluoro-7-methylisoindolo[1,2-b]quinazolin-10(12H)-one] | 91.7 | 74.7 | 94 | 96.5 | 91.4 | 86.7 | 101 | 95
 |  | O=c1c2ccccc2nc2n1Cc1cc(F)ccc1-2 [FX-6, 2-Fluoroisoindolo[1,2-b]quinazolin-10(12H)-one] | 72.1 | 51.4 | 105 | 97.5 | 76.6 | 67.1 | 93.2 | 107
 |  | CC(=O)c1ccc2c(=O)n3c(nc2c1)-c1ccccc1C3 [FX-1, 7-Acetylisoindolo[1,2-b]quinazolin-10(12H)-one] | 107 | 97.7 | 93.4 | 68.5 ± 14.8 | 99.3 | 94.4 | 87.1 | 83.9
 |  | Cc1ccc2nc3n(c(=O)c2c1)Cc1ccccc1-3 [FX-7, 8-Methylisoindolo[1,2-b]quinazolin-10(12H)-one] | 52.1 | 25.2 | 91.4 | 84.3 | 61.3 | 49.4 | 96.1 | 85
 |  | Cc1cc(C)c2nc3n(c(=O)c2c1)Cc1ccccc1-3 [FX-8, 6,8-Dimethylisoindolo[1,2-b]quinazolin-10(12H)-one] | 23.3 | 14.5 | 95.2 | 92.5 | 61.5 | 55.8 | 97 | 85
 |  | COc1ccc2c(N)nc(-c3ccccc3)cc2c1 [FX-42, 6-Methoxy-3-phenylisoquinolin-1-amine] | 66.7 | 24.5 | 88.4 | 32.4 |  |  |  | 
 |  | O=c1c2cc(Cl)ccc2nc2n1Cc1ccccc1-2 [FX-3, 8-Chloroisoindolo[1,2-b]quinazolin-10(12H)-one] | 32 | 26.7 | 57.9 | 77 | 73.8 | 40.2 | 76.2 | 86
 |  | Cc1ccc2c(=O)n3c(nc2c1)-c1ccccc1C3 [FX-4, 7-Methylisoindolo[1,2-b]quinazolin-10(12H)-one] | 96.8 | 64.9 | 90.4 | 86.6 | 91.2 | 85.9 | 102 | 90.6
